Data reported in ChEMBL document CHEMBL1148328, “Synthesis and structure-activity relationships of parasiticidal thiosemicarbazone cysteine protease inhibitors against Plasmodium falciparum, Trypanosoma brucei, and Trypanosoma cruzi” (J Med Chem, 2004).

Legend:
[1] = system: Trypanosoma brucei rhodesiense; experiment: Effective dose required to inhibit Trypanosoma brucei rhodesiense in culture; assay type: functional; conditions: read-out: ED50 (the source's name)
In short: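 T. b. rhodesiense grown at 37 °C, 5% CO2 in HMI-9 with 10% FBS and 10% Serum Plus, seeded at 10⁴ cells/mL. Inhibitor serially diluted directly in culture from the top concentration down to 1 nM. Exposure 48 h at 37 °C. Viability read as ATP content by CellTiter-Glo luminescence after 5 min shaking at room temperature, or by hemacytometer count.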

Falcipain 2 = molecular target: T1, Falcipain 2 (Plasmodium falciparum, UniProt Q9N6S8); experiment: Inhibition of falcipain2 from Plasmodium falciparum
T1 sequence (Q9N6S8 whole entry): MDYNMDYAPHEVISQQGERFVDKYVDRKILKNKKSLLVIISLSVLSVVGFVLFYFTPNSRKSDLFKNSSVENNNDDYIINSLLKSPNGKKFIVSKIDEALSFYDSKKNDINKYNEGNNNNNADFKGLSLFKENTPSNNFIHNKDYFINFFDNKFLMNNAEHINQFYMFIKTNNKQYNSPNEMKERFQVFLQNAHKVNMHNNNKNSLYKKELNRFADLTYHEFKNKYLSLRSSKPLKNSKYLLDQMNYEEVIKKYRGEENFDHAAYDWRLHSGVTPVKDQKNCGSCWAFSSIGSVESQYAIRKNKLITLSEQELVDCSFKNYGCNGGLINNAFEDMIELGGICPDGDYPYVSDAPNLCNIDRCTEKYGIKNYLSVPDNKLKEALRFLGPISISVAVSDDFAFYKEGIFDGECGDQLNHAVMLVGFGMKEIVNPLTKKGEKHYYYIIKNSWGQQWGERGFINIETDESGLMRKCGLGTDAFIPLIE
In short: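 Recombinant falcipain-2 preincubated 30 min at room temperature with inhibitor in 100 mM sodium acetate pH 5.5 with 10 mM DTT, DMSO at most 1%. Z-Leu-Arg-AMC then added to 25 μM final, and fluorescence monitored 15 min at room temperature. IC50 taken from plots of percent activity against compound concentration.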

[2] = Survival of infected cells against Trypanosoma cruzi in days at a dose of 5 uM; Toxicity = None
Rhodesain = Rhodesain (Trypanosoma brucei rhodesiense, UniProt Q95PM0); experiment: Inhibition of rhodesain from Trypanosoma brucei rhodesiense
Chain of Rhodesain (Q95PM0 whole entry): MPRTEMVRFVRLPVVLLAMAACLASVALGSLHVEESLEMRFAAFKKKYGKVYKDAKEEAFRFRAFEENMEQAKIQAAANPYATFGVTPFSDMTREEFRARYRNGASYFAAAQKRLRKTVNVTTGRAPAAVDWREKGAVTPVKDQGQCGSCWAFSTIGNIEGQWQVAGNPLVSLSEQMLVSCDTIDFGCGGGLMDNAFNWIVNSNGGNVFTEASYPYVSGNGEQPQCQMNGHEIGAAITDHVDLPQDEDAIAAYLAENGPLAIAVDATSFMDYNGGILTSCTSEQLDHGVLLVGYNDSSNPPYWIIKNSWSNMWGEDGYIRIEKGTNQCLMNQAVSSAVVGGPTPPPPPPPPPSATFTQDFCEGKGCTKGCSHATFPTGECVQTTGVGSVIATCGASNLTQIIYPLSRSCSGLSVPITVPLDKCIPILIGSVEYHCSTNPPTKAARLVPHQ
In short: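 Recombinant rhodesain (3 nM) preincubated 5 min at room temperature with 0.5–10 µM inhibitor in 100 mM sodium acetate pH 5.5, 5 mM DTT, 0.7% DMSO final. Z-Phe-Arg-AMC then added (20 µM final) and fluorescence rise followed at ex 355/em 460. IC50 read graphically from linear portion of inhibition vs log[I], seven concentrations, at least two in linear range.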

Cruzipain = Cruzipain (Trypanosoma cruzi, UniProt P25779); experiment: Inhibition of cruzain from Trypanosoma cruzi
Chain of Cruzipain (P25779 whole entry): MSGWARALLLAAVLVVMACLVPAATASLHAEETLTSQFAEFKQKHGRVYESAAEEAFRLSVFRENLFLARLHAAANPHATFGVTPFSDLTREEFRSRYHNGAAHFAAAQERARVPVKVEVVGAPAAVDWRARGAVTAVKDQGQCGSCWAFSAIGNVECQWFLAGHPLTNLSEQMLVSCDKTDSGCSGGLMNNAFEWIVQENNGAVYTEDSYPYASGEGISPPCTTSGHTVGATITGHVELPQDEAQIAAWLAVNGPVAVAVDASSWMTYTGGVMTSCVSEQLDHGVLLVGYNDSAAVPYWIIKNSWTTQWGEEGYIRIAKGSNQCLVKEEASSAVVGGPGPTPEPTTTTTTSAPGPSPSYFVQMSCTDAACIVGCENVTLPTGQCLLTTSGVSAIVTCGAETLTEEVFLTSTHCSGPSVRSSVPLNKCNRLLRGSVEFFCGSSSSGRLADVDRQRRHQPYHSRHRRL
In short: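 Recombinant cruzain (2 nM) preincubated 5 min at room temperature with 0.5–10 μM inhibitor in 100 mM sodium acetate pH 5.5 with 5 mM DTT, 0.7% DMSO. Reaction started with Z-Phe-Arg-AMC at 20 μM final (Km 1 μM), followed by fluorescence at ex 355/em 460. IC50 read graphically from inhibition vs log[I], seven concentrations with at least two in the linear range.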

Plasmodium falciparum = experiment: Effective inhibition of Plasmodium falciparum; assay type: functional; conditions: read-out: ED50 (the source's name)
In short: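 W2-strain parasites at 1% parasitemia and 2% hematocrit, run in duplicate. Inhibitor diluted from DMSO stocks in 1:5 steps to final 10 μM, 2000, 400, 80, 16 and 3.2 nM. Cultures kept 2 days at 37 °C, then washed and fixed in 1% formaldehyde/PBS. Parasitemia measured by flow cytometry with YOYO-1 DNA stain.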

[3] = Survival of infected cells against Trypanosoma cruzi in days at a dose of 5 uM; Toxicity = Toxic

Row | SMILES | EC50 [1] | IC50 (Falcipain 2) | Survival [2] | IC50 (Rhodesain) | IC50 (Cruzipain) | EC50 (Plasmodium falciparum) | Survival [3]
1 | C/C(=N\N=C(\N)S)c1ccc(Nc2ccccc2)cc1 | 4.5 µM | > 20 µM | 43 days | 18 µM | > 20 µM | 9.9 µM | –
2 | C/C(=N\N=C(\N)S)c1cccc(-c2ccccc2)c1 | 12 µM | – | 43 days | 1.1 µM | 8 µM | – | –
3 | CS/C(S)=N/N=C(\C)c1cccc(Br)c1 | 10 µM | – | – | > 20 µM | > 20 µM | – | 7 days
4 | C/C(=N/N=C(/N)S)c1cccc(/C(C)=N/N=C(/N)S)c1 | > 20 µM | – | 5 days | 0.33 µM | 5 µM | – | –
5 | C/C(=N\N=C(/S)N1CCCCC1)c1cccc(Br)c1 | 3 µM | – | 5 days | 4 µM | 5 µM | – | –
6 | C/C(=N\N=C(\N)S)c1cccc(Oc2ccccc2)c1 | 6 µM | – | – | 0.55 µM | 10 µM | – | 27 days
7 | CCN(CC)/C(S)=N/N=C(\C)c1cccc(Br)c1 | 3 µM | – | 5 days | 1.8 µM | 5 µM | – | –
8 | C/C(=N\N=C(\N)S)c1ccc(Oc2ccccc2)cc1 | 3 µM | – | – | 8 µM | 10 µM | – | 28 days
9 | C/C(=N\N=C(\N)S)c1cccc(Nc2ccccc2)c1 | 8 µM | – | 43 days | 0.8 µM | > 20 µM | – | –
10 | C/C(=N\N=C(\N)S)c1ccc(-c2ccccc2)cc1 | 10 µM | 10 µM | – | 0.09 µM | 5 µM | > 20 µM | 8 days
11 | C/C(=N/N=C(/N)S)c1cccc(/C(C)=N/N=C(/N)S)n1 | – | > 20 µM | – | – | – | 0.03 µM | –
12 | C/C(=N\N=C(/S)N1CCN(C)CC1)c1cccc(Br)c1 | 2 µM | > 20 µM | – | 4 µM | 5 µM | 4 µM | 14 days
13 | C/C(=N\NC(N)=S)c1ccccn1 | 4 µM | > 20 µM | 43 days | > 20 µM | > 20 µM | 0.08 µM | –
14 | CS/C(S)=N/N=C(\C)c1ccccn1 | 0.3 µM | > 20 µM | – | > 20 µM | – | 0.03 µM | –
15 | C/C(=N\N=C(\N)S)c1cccc(Br)c1 | > 20 µM | – | 43 days | 0.05 µM | 0.06 µM | – | –
